# According to ChEMBL document CHEMBL4261601, “Discovery and lead identification of quinazoline-based BRD4 inhibitors” (Bioorg Med Chem Lett, 2018):
# Experiments:
# [1] = system: MV4-11; experiment: Cytotoxicity against human MV411 cells after 72 hrs by CellTiter-Glo assay; format: functional, cell-based; conditions: MV4-11, 72 h
# [2] = target: T1, Bromodomain-containing protein 4 (Homo sapiens, UniProt O60885); experiment: Displacement of biotinylated acetylated peptide from recombinant human partial length BRD4 long isoform bromodomain 1/2 (N44 to E460 residues) expressed in Escherichia coli BL21 measured after 1 hr by Bromoscan method
# [3] = system: Mus musculus; experiment: Cmax in CD-1 mouse at 10 mg/kg, po measured after 5 mins; format: ADME, organism-based; parameters: dose 10 mg/kg, route oral; conditions: in vivo
# [4] = Half life in CD-1 mouse at 10 mg/kg, po; format: ADME, organism-based; conditions: in vivo
# Procedure, shortened: (§1)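 CD-1 mice (n = 3) received a single oral dose of 10 mg/kg. Plasma drug levels were followed over time to derive AUC0–∞, t1/2 and oral bioavailability (F%), the last relative to the iv arm.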
# [5] = (§2) AUC (0 to infinity) in CD-1 mouse at 10 mg/kg, po; format: ADME, organism-based; parameters: dose 10 mg/kg, time infinity, route oral; conditions: CD-1, mouse, in vivo; procedure, shortened: as §1
# [6] = target: T1, Bromodomain-containing protein 4; experiment: Displacement of biotinylated acetylated peptide from recombinant human partial length BRD4 long isoform bromodomain 2 (K333 to E460 residues) expressed in Escherichia coli BL21 measured after 1 hr by Bromoscan method
# [7] = target: T2, Bromodomain-containing protein 3 (Homo sapiens, UniProt Q15059); experiment: Displacement of biotinylated acetylated peptide from recombinant human partial length BRD3 bromodomain 1/2 (P24 to P416 residues) expressed in Escherichia coli BL21 measured after 1 hr by Bromoscan method
# T2 sequence (Q15059 whole entry, the tested form may be a part): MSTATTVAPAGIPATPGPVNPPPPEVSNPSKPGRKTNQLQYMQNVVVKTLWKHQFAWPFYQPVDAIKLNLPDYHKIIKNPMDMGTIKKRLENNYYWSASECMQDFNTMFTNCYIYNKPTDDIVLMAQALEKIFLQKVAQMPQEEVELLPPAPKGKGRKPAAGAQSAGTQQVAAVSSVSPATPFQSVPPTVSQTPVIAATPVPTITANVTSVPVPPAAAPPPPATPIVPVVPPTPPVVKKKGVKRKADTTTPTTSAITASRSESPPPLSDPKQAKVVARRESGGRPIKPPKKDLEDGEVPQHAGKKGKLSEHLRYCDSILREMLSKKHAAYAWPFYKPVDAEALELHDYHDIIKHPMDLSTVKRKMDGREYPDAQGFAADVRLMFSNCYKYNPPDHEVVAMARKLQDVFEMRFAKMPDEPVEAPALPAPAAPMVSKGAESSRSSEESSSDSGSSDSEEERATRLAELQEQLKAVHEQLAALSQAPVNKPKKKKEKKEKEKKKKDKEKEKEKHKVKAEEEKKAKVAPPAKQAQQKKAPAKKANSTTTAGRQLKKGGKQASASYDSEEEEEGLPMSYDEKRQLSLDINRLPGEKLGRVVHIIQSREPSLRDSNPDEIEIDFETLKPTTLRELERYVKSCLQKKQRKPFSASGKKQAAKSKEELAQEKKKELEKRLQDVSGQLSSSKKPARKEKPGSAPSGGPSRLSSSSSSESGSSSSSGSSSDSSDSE
# [8] = target: T2, Bromodomain-containing protein 3; experiment: Displacement of biotinylated acetylated peptide from recombinant human partial length BRD3 bromodomain 1 (P24 to E144 residues) expressed in Escherichia coli BL21 measured after 1 hr by Bromoscan method
# [9] = target: T3, Bromodomain-containing protein 2 (Homo sapiens, UniProt P25440); experiment: Displacement of biotinylated acetylated peptide from recombinant human partial length BRD2 isoform 1 bromodomain 1/2 (K71 to D455 residues) expressed in Escherichia coli BL21 measured after 1 hr by Bromoscan method
# T3 sequence (P25440 whole entry, the tested form may be a part, canonical isoform): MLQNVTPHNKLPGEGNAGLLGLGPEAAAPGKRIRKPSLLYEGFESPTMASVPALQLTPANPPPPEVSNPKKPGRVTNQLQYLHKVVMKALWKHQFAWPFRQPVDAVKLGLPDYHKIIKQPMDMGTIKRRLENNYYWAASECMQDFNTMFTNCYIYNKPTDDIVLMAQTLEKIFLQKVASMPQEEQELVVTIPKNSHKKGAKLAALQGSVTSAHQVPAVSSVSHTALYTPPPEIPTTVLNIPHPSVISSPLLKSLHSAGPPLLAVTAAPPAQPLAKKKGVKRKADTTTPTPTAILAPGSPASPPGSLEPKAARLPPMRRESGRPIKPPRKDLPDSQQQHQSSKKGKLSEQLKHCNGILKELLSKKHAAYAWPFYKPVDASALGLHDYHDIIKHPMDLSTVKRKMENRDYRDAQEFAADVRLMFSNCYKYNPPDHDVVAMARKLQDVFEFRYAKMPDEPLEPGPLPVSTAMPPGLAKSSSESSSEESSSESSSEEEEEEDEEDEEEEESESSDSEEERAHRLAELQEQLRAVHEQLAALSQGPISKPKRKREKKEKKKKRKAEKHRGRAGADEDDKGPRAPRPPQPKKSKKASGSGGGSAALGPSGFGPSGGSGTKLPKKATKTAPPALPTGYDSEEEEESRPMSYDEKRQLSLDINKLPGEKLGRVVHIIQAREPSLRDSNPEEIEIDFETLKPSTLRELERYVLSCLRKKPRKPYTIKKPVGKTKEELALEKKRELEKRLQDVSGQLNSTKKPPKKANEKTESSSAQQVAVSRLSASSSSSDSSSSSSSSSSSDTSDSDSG
# [10] = target: T2, Bromodomain-containing protein 3; experiment: Displacement of biotinylated acetylated peptide from recombinant human partial length BRD3 bromodomain 2 (G306 to P416 residues) expressed in Escherichia coli BL21 measured after 1 hr by Bromoscan method
# [11] = target: T4, Bromodomain testis-specific protein (Homo sapiens, UniProt Q58F21); experiment: Displacement of biotinylated acetylated peptide from recombinant human partial length BRDT isoform b bromodomain 1 (N21 to E137 residues) expressed in Escherichia coli BL21 measured after 1 hr by Bromoscan method
# [12] = target: T4, Bromodomain testis-specific protein; experiment: Displacement of biotinylated acetylated peptide from recombinant human partial length BRDT isoform b bromodomain 1/2 (N21 to E382 residues) expressed in Escherichia coli BL21 measured after 1 hr by Bromoscan method
# [13] = target: T3, Bromodomain-containing protein 2; experiment: Displacement of biotinylated acetylated peptide from recombinant human partial length BRD2 isoform 1 bromodomain 1 (K71 to N194 residues) expressed in Escherichia coli BL21 measured after 1 hr by Bromoscan method
# [14] = target: T4, Bromodomain testis-specific protein; experiment: Displacement of biotinylated acetylated peptide from recombinant human partial length BRDT isoform b bromodomain 2 (K250 to E382 residues) expressed in Escherichia coli BL21 measured after 1 hr by Bromoscan method
# [15] = target: T3, Bromodomain-containing protein 2; experiment: Displacement of biotinylated acetylated peptide from recombinant human partial length BRD2 isoform 1 bromodomain 2 (E348 to D455 residues) expressed in Escherichia coli BL21 measured after 1 hr by Bromoscan method
# [16] = target: T1, Bromodomain-containing protein 4; experiment: Displacement of biotinylated acetylated peptide from recombinant human partial length BRD4 long isoform bromodomain 1 (N44 to E168 residues) expressed in Escherichia coli BL21 measured after 1 hr by Bromoscan method
# [17] = system: Mus musculus; experiment: as §2; format: ADME, organism-based; parameters: dose 10 mg/kg, time infinity, route oral; conditions: mouse, in vivo, BLD = below limit of detection; procedure, shortened: as §1
# [18] = system: Mus musculus; experiment: Cmax in CD-1 mouse at 2 mg/kg, iv measured after 5 mins; format: ADME, organism-based; parameters: dose 2 mg/kg, route intravenous; conditions: in vivo
# [19] = system: Mus musculus; experiment: Oral bioavailability in CD-1 mouse at 10 mg/kg; format: ADME, organism-based; conditions: in vivo; procedure, shortened: as §1
# [20] = Volume of distribution at steady state in CD-1 mouse at 2 mg/kg, iv measured; format: ADME, organism-based; conditions: in vivo, read-out: Vdss
# [21] = Plasma clearance in CD-1 mouse at 2 mg/kg, iv; format: ADME, organism-based
# [22] = Half life in CD-1 mouse at 2 mg/kg, iv; format: ADME, organism-based; conditions: in vivo
# [23] = AUC (0 to infinity) in CD-1 mouse at 2 mg/kg, iv; format: ADME, organism-based; parameters: dose 2 mg/kg, time infinity, route intravenous; conditions: in vivo
SMILES,IC50 [1] [µM],Kd [2] [µM],also measured
CN(C)CCN1CCN(c2nc(NCc3cccc(Cl)c3)c3cc(-c4ccc(O)nc4)ccc3n2)CC1,6.07,0.55,–
Cc1noc(C)c1-c1ccc2nc(N(C)CCN(C)C)nc(NCc3cccc(Cl)c3)c2c1,2.97,0.11,–
Cc1noc(C)c1-c1ccc2nc(C(=O)NCc3cnn(C)c3)nc(NCc3cccc(Cl)c3)c2c1,1.27,0.059,–
CN(C)CCN1CCN(c2nc(NCc3cccc(Cl)c3)c3cc(-c4ccn(C)c(=O)c4)ccc3n2)CC1,6.89,7.1,–
Cc1noc(C)c1-c1ccc2nc(N3CCN(CCN(C)C)CC3)nc(NCCc3ccc(Cl)cc3)c2c1,6.65,3,–
COCCn1cc(-c2nc(NCc3cccc(Cl)c3)c3cc(-c4c(C)noc4C)ccc3n2)cn1,1.87,0.092,–
Cc1noc(C)c1-c1ccc2nc(N3CCN(CCN(C)C)CC3)nc(N3CCC3c3ccccc3)c2c1 (centres undefined),4.88,0.48,–
Cc1noc(C)c1-c1ccc2[nH]c(=O)cc(NCc3cccc(Cl)c3)c2c1,1.8,0.055,–
Cc1noc(C)c1-c1ccc2nc(N3CCN(C(=O)CO)CC3)nc(NCc3cccc(Cl)c3)c2c1,1.33,0.071,–
Cc1oncc1-c1ccc2nc(N3CCN(CCN(C)C)CC3)nc(NCc3cccc(Cl)c3)c2c1,8.03,1.1,–
Cc1noc(C)c1-c1ccc2nc(C(=O)NC3CCOCC3)nc(NCc3cccc(Cl)c3)c2c1,2.84,0.079,–
CN(C)CCN1CCN(c2nc(NCc3cccc(Cl)c3)c3cc(-c4ccnc(O)c4)ccc3n2)CC1,17.3,9.1,–
Cc1noc(C)c1-c1ccc2nc(Cl)nc(NCc3cccc(Cl)c3)c2c1,11.3,–,–
Cc1noc(C)c1-c1ccc2c(NCc3cccc(Cl)c3)nc(N3CCN(CCN(C)C)CC3)nc2c1,1.87,0.61,–
Cc1noc(C)c1-c1ccc2nc(N3CCN(CCN(C)C)CC3)nc(NCc3cccc(F)c3)c2c1,1.23,0.17,–
Cc1noc(C)c1-c1ccc2nc(N3CCN(CCN(C)C)CC3)nc(NCc3cccs3)c2c1,1.62,0.15,–
Cc1noc(C)c1-c1ccc2nc(N3CCN(CCN(C)C)CC3)nc(NCc3cncc(Cl)c3)c2c1,1.37,0.079,–
Cc1noc(C)c1-c1ccc2nc(N3CCN(CCN(C)C)CC3)nc(NC3(c4cccc(Cl)c4)CC3)c2c1,1.6,0.086,–
Cc1noc(C)c1-c1ccc2nc(-c3cnn(CCC#N)c3)nc(NCc3cccc(Cl)c3)c2c1,0.95,0.12,–
Cc1noc(C)c1-c1ccc2nc(N3CCN(CCCN(C)C)CC3)nc(NCc3cccc(Cl)c3)c2c1,2.36,0.097,–
Cc1noc(C)c1-c1ccc2nc(C(=O)NC3CCN(C)CC3)nc(NCc3cccc(Cl)c3)c2c1,1.02,0.08,Cmax [3]: 0.009 µg/mL; half-life [4]: 4 h; AUC(0-inf) [5]: 0.054 µg·h/mL
Cc1n[nH]c(C)c1-c1ccc2nc(N3CCN(CCN(C)C)CC3)nc(NCc3cccc(Cl)c3)c2c1,2.85,1.5,–
Cc1noc(C)c1-c1ccc2nc(N3CCN(C)CC3)nc(NCc3cccc(Cl)c3)c2c1,1.6,0.14,–
Cc1noc(C)c1-c1ccc2nc(N3CCN(CCN(C)C)CC3)nc(N(C)Cc3cccc(Cl)c3)c2c1,5.5,0.27,–
Cc1noc(C)c1-c1ccc2nc(N3CCCN(CCN(C)C)CC3)nc(NCc3cccc(Cl)c3)c2c1,2.1,0.15,–
Cc1noc(C)c1-c1ccc2nc(N3CCN(CCN(C)C)CC3)nc(N3CCCCC3c3ccccc3)c2c1 (centres undefined),5.07,0.06,–
Cc1noc(C)c1-c1ccc2nc(-c3cnn(CCO)c3)nc(NCc3cccc(Cl)c3)c2c1,1.67,0.095,–

SMILES,IC50 [1] [µM],Kd [2] [µM],also measured
Cc1noc(C)c1-c1ccc2nc(N3CCN(CCN(C)C)CC3)nc(N3CCCC3c3ccccc3)c2c1 (centres undefined),2.54,0.25,–
Cc1noc(C)c1-c1ccc2nc(-n3cc(CCO)cn3)nc(NCc3cccc(Cl)c3)c2c1,3.08,–,–
Cc1noc(C)c1-c1ccc2nc(N3CCN(CCN(C)C)CC3)nc(NCc3cccc(Cl)c3)c2c1,0.66,0.056,–
Cc1noc(C)c1-c1ccc2nc(C(=O)NCc3cccnc3)nc(NCc3cccc(Cl)c3)c2c1,1.43,0.056,–
Cc1cc(-c2ccc3nc(N4CCN(CCN(C)C)CC4)nc(NCc4cccc(Cl)c4)c3c2)cnc1O,1.13,0.31,–
Cc1ccc(NC(=O)c2nc(NCc3cccc(Cl)c3)c3cc(-c4c(C)noc4C)ccc3n2)cn1,4.52,0.62,–
CNc1nc(NCc2cccc(Cl)c2)c2cc(-c3c(C)noc3C)ccc2n1,3.59,–,–
CN(C)CCN1CCN(c2nc(NCc3cccc(Cl)c3)c3cc(-c4ccc(=O)n(C)c4)ccc3n2)CC1,0.54,0.044,Kd [6]: 0.05 µM; Kd [7]: 0.02 µM; Kd [8]: 0.021 µM; Kd [9]: 0.027 µM; Kd [10]: 0.021 µM; Kd [11]: 0.02 µM; Kd [12]: 0.067 µM; Kd [13]: 0.033 µM; Kd [14]: 0.16 µM; Kd [15]: 0.024 µM; Kd [16]: 0.018 µM; AUC [17]: Bld
Cc1noc(C)c1-c1ccc2nc(N3CCN(CCN(C)C)CC3)nc(Nc3ccc(Cl)cc3)c2c1,1.51,2.6,–
Cc1noc(C)c1-c1ccc2nc(-c3cnn(CCO)c3)nc(N3CCOCC3c3ccccc3)c2c1 (centres undefined),–,0.066,Cmax [18]: 1.69 µg/mL; F [19]: 51%; Vd [20]: 1.7 L/kg; clearance [21]: 1.19 L/h/kg; half-life [4]: 2.1 h; half-life [22]: 3.1 h; AUC(0-inf) [23]: 1.76 µg·h/mL; AUC(0-inf) [5]: 4.49 µg·h/mL
Cc1noc(C)c1-c1ccc2nc(N3CCN(CCN(C)C)CC3)nc(NCc3ccc(Cl)cc3)c2c1,3.48,0.52,–
Cc1noc(C)c1-c1ccc2nc(N3CCN(CCN(C)C)CC3)nc(N[C@@H](CO)c3ccccc3)c2c1,2.1,0.13,–
Cc1noc(C)c1-c1ccc2nc(N3CCN(CC(=O)N(C)C)CC3)nc(NCc3cccc(Cl)c3)c2c1,1.73,0.073,–
Cc1nocc1-c1ccc2nc(N3CCN(CCN(C)C)CC3)nc(NCc3cccc(Cl)c3)c2c1,2.97,0.36,–
CNC(=O)Cn1cc(-c2nc(NCc3cccc(Cl)c3)c3cc(-c4c(C)noc4C)ccc3n2)cn1,1.01,–,–
Cc1noc(C)c1-c1ccc2nc(C(=O)Nc3cnn(C)c3)nc(NCc3cccc(Cl)c3)c2c1,3.59,0.29,–
Cc1noc(C)c1-c1ccc2nc(N3CCN(CCC(C)C)CC3)nc(NCc3cccc(Cl)c3)c2c1,6.89,0.98,–
Cc1noc(C)c1-c1ccc2nc(N3CCN(CCN(C)C)CC3)nc(NCc3ccccc3Cl)c2c1,1.25,0.085,–
Cc1noc(C)c1-c1ccc2nc(N3CCN(CCN(C)C)CC3)nc(NCc3cc(Cl)ccn3)c2c1,1.6,0.11,–
Cc1noc(C)c1-c1ccc2nc(-c3cnn(CC(N)=O)c3)nc(NCc3cccc(Cl)c3)c2c1,0.66,0.13,–
Cc1noc(C)c1-c1ccc2nc(N3CCN(CCN(C)C)CC3)nc(NC(C)c3cccc(Cl)c3)c2c1 (centres undefined),4.35,0.27,–
Cc1noc(C)c1-c1ccc2nc(N3CCN(C(=O)CN(C)C)CC3)nc(NCc3cccc(Cl)c3)c2c1,1.23,0.03,–
Cc1noc(C)c1-c1ccc2nc(-c3cnn(CCN(C)C)c3)nc(NCc3cccc(Cl)c3)c2c1,1.33,0.056,–
Cc1noc(C)c1-c1ccc2nc(N3CCN(CCN(C)C)CC3)nc(N3CCOCC3c3ccccc3)c2c1 (centres undefined),1.83,–,–
Cc1noc(C)c1-c1ccc2nc(-c3ccc(CO)nc3)nc(NCc3cccc(Cl)c3)c2c1,2.64,–,–
Cc1noc(C)c1-c1ccc2nc(C(=O)N3CCN(CCN(C)C)CC3)nc(NCc3cccc(Cl)c3)c2c1,4.71,0.57,–
Cc1noc(C)c1-c1ccc2nc(N3CCN(CCO)CC3)nc(NCc3cccc(Cl)c3)c2c1,1.67,0.056,–
